Source: ChEMBL document CHEMBL1155280, “New arylthioindoles and related bioisosteres at the sulfur bridging group. 4. Synthesis, tubulin polymerization, cell growth inhibition, and molecular modeling studies” (J Med Chem, 2009)
Active and inactive are the calls of the source. The calls are words filed in the database; no cut-off is given here.

Columns and labels:
[1] = Inhibition of tubulin polymerization after 20 mins by spectrophotometry
Summary of the method: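 Tubulin 10 μM in 0.8 M monosodium glutamate, pH 6.6, preincubated 15 min at 30 °C with varying drug, chilled on ice. GTP added to 0.4 mM, turbidity at 350 nm followed 20 min at 30 °C. Extent of assembly measured; IC50 ± SD.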

Bos taurus = species on record: Bos taurus; experiment: Inhibition of [3H]colchicine binding to bovine tubulin at 5 uM after 10 mins by DEAE-cellulose filter method
MCF7 [2] = experiment: Growth inhibition of human MCF7 cells after 48 hrs by sulforhodamine B assay; format: functional, cell-based; details: MCF7, 48 h
Saccharomyces cerevisiae [3] = experiment: Toxicity in Saccharomyces cerevisiae assessed as growth inhibition at second dilution at 20 uM after 3 days; format: organism-based; details: in vivo, 72 h
Summary of the method: (§1)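 S. cerevisiae BY4741 grown at 28 °C in minimal SD medium with 2% glucose. Exponential culture (5 × 10^6 cells/mL) exposed 18 h at 28 °C to compound at 20 μM, washed, resuspended in SD, serially diluted 10-fold, incubated overnight. Spotted onto YPD plates; growth scored by dilution reached after 3 days at 28 °C.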

M14 [4] = experiment: Cytotoxicity against human M14 cells after 48 hrs by MTT assay; format: functional, cell-based
Summary of the method: (§2)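 MTT assay. Seeded 10^5 cells/well, compound added after 24 h at 10, 30, 50, 100, 150, 200 nM for 24 or 48 h. MTT 1 mg/mL, 2 h at 37 °C in dark, formazan dissolved in DMSO, read at 550 nm. Triplicate; 0.5% DMSO control.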

HUVEC = experiment: Growth inhibition of HUVEC; format: cell-based; details: Homo sapiens
Summary of the method: (§3)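 Human aortic smooth muscle, PtK2 kidney epithelial, rat A10 aortic smooth muscle and HUVEC lines grown as the supplier recommends, under 5% CO2.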

M14 [5] = experiment: Cytotoxicity against human M14 cells assessed as effect on cell morphology at 300 nM after 48 hrs by time-lapse microscopy; format: functional, cell-based
Summary of the method: (§4)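 Morphology of HEK and M14 cells followed by time-lapse microscopy in 96-well plates at 37 °C, 5% CO2, with images captured every hour over 48 h.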

HCT-116 [6] = experiment: Antiproliferative activity against human HCT116 cells expressing mismatch repair gene MLH1 complemented with chromosome 3 assessed as cell proliferation at 0.5 uM after 24 hrs by MTT assay relative to control; format: functional; details: HCT-116, 24 h, read-out: Activity
Summary of the method: (§5)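 HeLa and HCT116/chr3 cells grown at 37 °C, 5% CO2 in D-MEM with 10% fetal calf serum (HCT116/chr3 medium plus 500 μg/mL G418). Seeded 1 × 10^3 cells/well, treated 24 h later for 24 h from 10 mM DMSO stock; 1% DMSO solvent control. Quadruplicate, repeated three times; given as % of control ± SD.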

A10 = experiment: Growth inhibition of rat A10 cells; format: cell-based; summary of the method: as §3
HEK293 [7] = experiment: Cytotoxicity against HEK293 cells at 10 to 200 nM by MTT assay; format: cell-based; details: human, hek293, 0.2 µM; TDE = time-dependent effect; summary of the method: as §2
[8] = Growth inhibition of HSMC; format: cell-based; details: Homo sapiens; summary of the method: as §3
MCF7 [9] = experiment: Selectivity index, ratio of IC50 for rat A10 cells to IC50 for human MCF7 cells; format: functional
Summary of the method: (§6)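 Selectivity index: IC50 in the named nontransformed line divided by IC50 in MCF-7 cells.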

Saccharomyces cerevisiae [10] = experiment: Toxicity in Saccharomyces cerevisiae assessed as growth inhibition at first dilution at 20 uM after 3 days; format: organism-based; details: in vivo, 72 h; summary of the method: as §1
MCF7 [11] = experiment: Selectivity index, ratio of IC50 for Potorous tridactylus PtK2 cells to IC50 for human MCF7 cells; format: functional; summary of the method: as §6
U-937 [12] = experiment: Cytotoxicity against human U937 cells at 10 to 200 nM by MTT assay; format: functional, cell-based; details: TDE = time-dependent effect; summary of the method: as §2
HEK293 [13] = experiment: Cytotoxicity against HEK293 cells after 48 hrs by MTT assay; format: cell-based, Homo sapiens; details: human, hek293, 48 h; summary of the method: as §2
[14] = Growth inhibition of mouse J774.1 cells at 300 nM after 48 hrs by MTT assay relative to control; format: cell-based; details: read-out: GI
HCT-116 [15] = experiment: Antiproliferative activity against human HCT116 cells expressing mismatch repair gene MLH1 complemented with chromosome 3 assessed as cell proliferation at 1 uM after 24 hrs by MTT assay relative to control; format: functional; details: HCT-116, 24 h, read-out: Activity; summary of the method: as §5
HEK293 [16] = experiment: Cytotoxicity against HEK293 cells assessed as effect on cell morphology at 300 nM after 48 hrs by time-lapse microscopy; format: cell-based; details: human, hek293, 48 h, 0.3 µM; summary of the method: as §4
HeLa [17] = experiment: Antiproliferative activity against human HeLa cells assessed as cell proliferation at 0.5 uM after 24 hrs by MTT assay relative to control; format: functional; details: read-out: Activity; summary of the method: as §5
MCF7 [18] = experiment: Selectivity index, ratio of IC50 for HUVEC to IC50 for human MCF7 cells; summary of the method: as §6
U-937 [19] = experiment: Cytotoxicity against human U937 cells after 48 hrs by MTT assay; format: functional, cell-based; summary of the method: as §2
Homo sapiens = species on record: Homo sapiens; experiment: Selectivity index, ratio of IC50 for HSMC to IC50 for human MCF7; summary of the method: as §6
HeLa [20] = experiment: Antiproliferative activity against human HeLa cells assessed as cell proliferation at 1 uM after 24 hrs by MTT assay relative to control; format: functional; details: read-out: Activity; summary of the method: as §5
[21] = Growth inhibition of Potorous tridactylus PtK2 cells; format: cell-based; summary of the method: as §3
M14 [22] = experiment: Cytotoxicity against human M14 cells at 10 to 200 nM by MTT assay; format: functional, cell-based; details: TDE = time-dependent effect; summary of the method: as §2

## CCOC(=O)c1[nH]c2ccc(Cl)cc2c1Sc1cc(OC)c(OC)c(OC)c1
[1]
  IC50: 2200 nM
Bos taurus
  inhibition: 53%

## CCOC(=O)c1c(CC)c(CC)c(C)n1Cc1cc(OC)c(OC)c(OC)c1
[1]
  IC50: > 40000 nM

## CCOC(=O)c1cccn1C(=O)c1cc(OC)c(OC)c(OC)c1
[1]
  IC50: 32000 nM
MCF7 [2]
  IC50: > 2500 nM

## COC(=O)c1[nH]c2ccccc2c1C(=O)c1cc(OC)c(OC)c(OC)c1
[1]
  IC50: 2700 nM
Bos taurus
  inhibition: 49%
MCF7 [2]
  IC50: 33 nM

## CCOC(=O)c1[nH]c2ccc(OC)cc2c1C(O)c1cc(OC)c(OC)c(OC)c1 (centres undefined)
[1]
  IC50: > 40000 nM

## COC(=O)c1[nH]c2ccccc2c1Cc1cc(OC)c(OC)c(OC)c1
[1]
  IC50: 4200 nM
Bos taurus
  inhibition: 33%
MCF7 [2]
  IC50: 190 nM

## COc1ccc2[nH]cc(Cc3cc(OC)c(OC)c(OC)c3)c2c1
[1]
  IC50: 14000 nM

## COc1cc(Sc2c[nH]c3ccc(Cl)cc23)cc(OC)c1OC
[1]
  IC50: 2600 nM
Bos taurus
  inhibition: 51%

## COC(=O)c1[nH]c2ccc(OC)cc2c1S(=O)(=O)c1cc(OC)c(OC)c(OC)c1
[1]
  IC50: > 40000 nM

## CCOC(=O)c1[nH]c2ccc(Cl)cc2c1Cc1cc(OC)c(OC)c(OC)c1
[1]
  IC50: 2500 nM
Bos taurus
  inhibition: 39%
MCF7 [2]
  IC50: 230 nM

## CCOC(=O)c1[nH]c2ccc(Cl)cc2c1C(=O)C(=O)c1cc(OC)c(OC)c(OC)c1
[1]
  IC50: > 40000 nM

## COC(=O)c1[nH]c2ccc(Cl)cc2c1Cc1cc(OC)c(OC)c(OC)c1
[1]
  IC50: 1700 nM
Bos taurus
  inhibition: 49%
MCF7 [2]
  IC50: 87 nM

## CCOC(=O)c1[nH]c2ccc(Cl)cc2c1CCc1cc(OC)c(OC)c(OC)c1
[1]
  IC50: > 40000 nM

## CCOC(=O)c1[nH]c2ccc(OC)cc2c1C(=O)c1cc(OC)c(OC)c(OC)c1
[1]
  IC50: 2600 nM
Bos taurus
  inhibition: 49%
MCF7 [2]
  IC50: 90 nM

## COc1ccc2[nH]cc(Sc3cc(OC)c(OC)c(OC)c3)c2c1
[1]
  IC50: 4100 nM
Bos taurus
  inhibition: 61%
MCF7 [2]
  IC50: 22 nM

## COc1cc(Sc2c[nH]c3ccc(Br)cc23)cc(OC)c1OC
Saccharomyces cerevisiae [3]
  Activity: Non-toxic
M14 [4]
  Activity: Dose-dependent effect
M14 [4]; M14, 48 h
  IC50: 194 nM
HUVEC
  IC50: 400 nM
M14 [5]
  Activity: Active
HCT-116 [6]
  growth at 0.5 µM: 60%
A10
  IC50: 210 nM
HEK293 [7]
  Activity: tde
[8]
  IC50: 300 nM
MCF7 [9]
  Ratio IC50: 4.9
Saccharomyces cerevisiae [10]
  Activity: Toxic
MCF7 [11]
  Ratio IC50: 5.3
[1]
  IC50: 1600 nM
U-937 [12]
  Activity: tde
HEK293 [13]
  Activity: Dose-dependent effect
[14]
  inhibition at 48 h, 0.3 µM: 20%
Bos taurus
  inhibition: 65%
HCT-116 [15]
  growth at 1 µM: 60%
HEK293 [16]
  Activity: Toxic
HeLa [17]
  growth at 0.5 µM: 47%
MCF7 [18]
  Ratio IC50: 9.3
U-937 [19]
  Activity: Dose-dependent effect
U-937 [19]; U-937, 48 h
  IC50: 100 nM
MCF7 [2]
  IC50: 43 nM
Homo sapiens
  Ratio IC50: 7
HeLa [20]
  growth at 1 µM: 56%
[21]
  IC50: 230 nM
M14 [22]
  Activity: tde

## CCOC(=O)c1[nH]c2ccc(OC)cc2c1Sc1cc(OC)c(OC)c(OC)c1
[1]
  IC50: 2400 nM
Bos taurus
  inhibition: 71%
MCF7 [2]
  IC50: 46 nM

## COc1cc(Cn2cccc2C(=O)O)cc(OC)c1OC
Saccharomyces cerevisiae [3]
  Activity: Non-toxic
Saccharomyces cerevisiae [10]
  Activity: Toxic
[1]
  IC50: > 40000 nM
MCF7 [2]
  IC50: > 2500 nM

## COc1cc(C(=O)c2c[nH]c3ccc(Cl)cc23)cc(OC)c1OC
[1]
  IC50: 2500 nM
Bos taurus
  inhibition: 44%
MCF7 [2]
  IC50: 53 nM

## COC(=O)c1[nH]c2ccc(OC)cc2c1S(=O)c1cc(OC)c(OC)c(OC)c1 (centres undefined)
[1]
  IC50: > 40000 nM
